Experimental data taken from PMC12178318 (Cancer, 2025).

How the values were obtained:
[1] = system: patients with mycosis fungoides or Sézary syndrome; conditions: cited from earlier work
[2] = system: patients with advanced solid tumors; assay: Phase 1 safety and tolerability; assay type: in vivo, human; conditions: any cycle, N = 36
Outline: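 Adults (≥18 y) with locally advanced or metastatic solid tumours who had failed available therapy. They took oral test compound at 0.3–100 mg once daily alone for 28 days (cycle 0), then with IV anti-CCR4 antibody 1 mg/kg weekly (cycle 1) and every 2 weeks thereafter. AEs were coded by MedDRA 19.0 and graded by CTCAE 4.03, with relatedness judged by investigators. The DLT window was 56 days. Patients receiving any dose were counted as frequency and percentage.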

[3] = 184 mogamulizumab-treated patients, MAVORIC

## mogamulizumab: recombinant, humanized monoclonal antibody of immunoglobulin G1-κ targeting CCR4
[1]; [3]
  IRRs, patients: 33%
  drug eruptions, patients: 24%
[1]; post hoc analysis of MAVORIC
  long-term responders who experienced drug eruptions: 60%
[2]
  IRRs related (TRAE) to the named drug, patients: 39%
  drug eruption related (TRAE) to the named drug, patients: 50%
  nausea related (TRAE) to the named drug, patients: 14%
